Experiment [1] can be described thus: RPL19A-GFP modulators, yeast TOR pathway, confirmation, cell-based, S. cerevisiae, flow cytometry, cherry picks, mother/daughter gates (AID 2270;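 active = GFP response below 50% of the DMSO control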). To be noted: S. cerevisiae RPL19A-GFP strain, 3 h, at 10 µM, stronger effect = lower value, 100 = same GFP as DMSO wells. For orientation: In flow cytometry, cells or beads pass a laser one at a time.
The nature of experiment [2]: LAP4-GFP expression modulators in yeast, confirmation, cell-based, cherry picks, flow cytometry, mother/daughter gates (AID 2271;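 active = GFP response above 150% of the DMSO control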;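 also: ratio of sample to DMSO plate mean so 100% equals DMSO level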). Conditions: S. cerevisiae LAP4-GFP strain, 3 h, at 10 µM, stronger effect = higher value, 100 means same as DMSO control. A digest of the protocol:
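Material – Alexa Fluor 633-labelled Saccharomyces cerevisiae GFP-fusion strain, single-plex · Incubation – compound exposure 3 h at 30 °C, end-over-end rotation · Measured by – GFP by flow cytometry · Measure – median GFP fluorescence as percent of plate-mean DMSO wells · Control set – positive rapamycin (400 ng/mL), negative DMSO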

Experiment [3] is described as follows: modulators of MEP2-GFP levels in yeast, confirmation, S. cerevisiae, flow cytometry GFP, cherry picks (AID 2272;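 active = GFP response above 150% of the DMSO control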;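 also: ratio of well signal to plate DMSO mean so 100% equals DMSO level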). Conditions: S. cerevisiae MEP2-GFP strain, 3 h, at 10 µM, stronger effect = higher value.
Experiment [4] in a line: AGP1-GFP expression modulators, hit retest, confirmation, cell-based, flow cytometry, S. cerevisiae, cherry picks (AID 2273).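 Also: median GFP channel fluorescence over the whole cell population gate.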 To be noted: S. cerevisiae AGP1-GFP strain, 3 h, at 10 µM.
The nature of experiment [5]: modulators of CIT2-GFP expression in yeast, confirmation, S. cerevisiae, GFP fusion, cherry picks, mother/daughter gates (AID 2274). To be noted: S. cerevisiae CIT2-GFP strain, flow cytometry, 3 h, at 10 µM, stronger effect = higher value.
Where [6] appears, read: measured here: daughter cell gate.
Setting [7] is: measured here: mother cell gate.
The mark [8] stands for this setting: measured here: daughter cell gate response.
Where [9] appears, read: measured here: mother cell gate response.

The structures appear in SMILES notation. Calls of active or inactive are those of the source.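 The calls were made as follows, unless noted: active = GFP response above 150% of the DMSO level; inconclusive = fewer than 70 events counted for a yeast strain; inactive = the rest.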

For `Oc1c(C(Nc2nc3ccccc3s2)c2ccco2)ccc2cccnc12` (stereo unspecified), the GFP response vs DMSO is 98.9% (inactive) in experiment [1], 98.7% in experiment [1] (setting [6]), 95.9% in experiment [1] (setting [7]) and 112% (inactive) in experiment [3]. The GFP response relative to DMSO in experiment [2] was 149% (inactive); in experiment [2] (setting [8]), 132%; in experiment [2] (setting [9]), 145%. In addition, the GFP response, % of DMSO was 97.7% (inactive) in experiment [4], 100% (inactive) in experiment [5], 103% in experiment [5] (setting [6]) and 94.9% in experiment [5] (setting [7]).

For `Clc1ccc(OCCn2cnc3ccccc32)c(Cl)c1`, the GFP response vs DMSO in experiment [1] is 87.5% (inactive); in experiment [1] (setting [6]) it was 82.3%; in experiment [1] (setting [7]), 89.4%; in experiment [3], 89.9% (inactive). Also, the figures for the GFP response relative to DMSO in experiment [2], in experiment [2] (setting [8]) and in experiment [2] (setting [9]) were 134% (inactive), 123% and 142%, respectively. In addition, the GFP response, % of DMSO in experiment [4] is 92.7% (inactive); in experiment [5], 82.6% (inactive); in experiment [5] (setting [6]), 80.7%; in experiment [5] (setting [7]), 84.3%.

Turning to `Cc1cc(N2CCOCC2)n2nc(C)c(-c3ccccc3)c2n1`, the GFP response vs DMSO is 103% (inactive) in experiment [1], 100% in experiment [1] (setting [6]), 102% in experiment [1] (setting [7]) and 101% (inactive) in experiment [3]. For the same compound, the GFP response relative to DMSO was 98.2% (inactive) in experiment [2], 95.9% in experiment [2] (setting [8]) and 97.3% in experiment [2] (setting [9]). Further, the GFP response, % of DMSO in experiment [4] was 101% (inactive); in experiment [5], 98.8% (inactive); in experiment [5] (setting [6]), 97.4%; in experiment [5] (setting [7]) it was 98.1%.

Take `CCOC(=O)C(=CNNc1ccccc1)C(=O)OCC`: the GFP response vs DMSO in experiment [1] is 106% (inactive); in experiment [1] (setting [6]), 105%; in experiment [1] (setting [7]), 105%; in experiment [3], 113% (inactive). Moreover, the GFP response relative to DMSO was 136% (inactive) in experiment [2], 133% in experiment [2] (setting [8]) and 140% in experiment [2] (setting [9]). Besides, the GFP response, % of DMSO in experiment [4] was 102% (inactive); in experiment [5] it was 103% (inactive); in experiment [5] (setting [6]), 101%; in experiment [5] (setting [7]), 103%.

For `O=C1CC(Sc2ncccn2)C(=O)N1c1ccccc1C(F)(F)F` (stereo unspecified), the GFP response vs DMSO in experiment [1] is 100% (inactive); in experiment [1] (setting [6]), 100%; in experiment [1] (setting [7]), 100%; in experiment [3], 100% (inactive). In addition, the results for the GFP response relative to DMSO in experiment [2], in experiment [2] (setting [8]) and in experiment [2] (setting [9]) were 98.7% (inactive), 102% and 99.3%, respectively. Besides, the GFP response, % of DMSO in experiment [4] is 98.9% (inactive); in experiment [5], 96.5% (inactive); in experiment [5] (setting [6]) it was 96.5%; in experiment [5] (setting [7]), 97.7%.

As to `CCSc1nnc(NC(=O)c2nc(S(=O)(=O)Cc3ccc(F)cc3)ncc2Cl)s1`, the GFP response vs DMSO in experiment [1] was 102% (inactive); in experiment [1] (setting [6]), 99%; in experiment [1] (setting [7]) it was 103%; in experiment [3] it was 104% (inactive). Further, the values for the GFP response relative to DMSO in experiment [2], in experiment [2] (setting [8]) and in experiment [2] (setting [9]) were 103% (inactive), 108% and 103%, respectively. For the same compound, the GFP response, % of DMSO is 102% (inactive) in experiment [4], 112% (inactive) in experiment [5], 110% in experiment [5] (setting [6]) and 113% in experiment [5] (setting [7]).

Turning to `COC(=O)c1ccc(N2C(=O)CC(Sc3n[nH]c(C)n3)C2=O)cc1` (stereo unspecified), the GFP response vs DMSO in experiment [1] is 101% (inactive); in experiment [1] (setting [6]) it was 103%; in experiment [1] (setting [7]) it was 98%; in experiment [3], 108% (inactive). The GFP response relative to DMSO is 128% (inactive) in experiment [2], 130% in experiment [2] (setting [8]) and 131% in experiment [2] (setting [9]). Also, the GFP response, % of DMSO is 101% (inactive) in experiment [4], 106% (inactive) in experiment [5], 108% in experiment [5] (setting [6]) and 103% in experiment [5] (setting [7]).

As for `NC(N)=N/N=C/c1ccc(OCc2ccc(Cl)cc2Cl)cc1`, the GFP response vs DMSO in experiment [1] was 88.9% (inactive); in experiment [1] (setting [6]) it was 82.8%; in experiment [1] (setting [7]), 87.2%; in experiment [3] it was 105% (inactive). The GFP response relative to DMSO in experiment [2] is 115% (inactive); in experiment [2] (setting [8]), 106%; in experiment [2] (setting [9]), 121%. Moreover, the GFP response, % of DMSO in experiment [4] was 99.1% (inactive); in experiment [5], 85.5% (inactive); in experiment [5] (setting [6]) it was 80.7%; in experiment [5] (setting [7]), 84.3%.

On to `O=C(N/N=C/c1ccc(-c2ccc(Br)cc2)o1)c1ccc2c(c1)OCO2`, for which the GFP response vs DMSO in experiment [1] was 102% (inactive); in experiment [1] (setting [6]) it was 98.6%; in experiment [1] (setting [7]), 101%; in experiment [3], 103% (inactive). Further, the values for the GFP response relative to DMSO in experiment [2], in experiment [2] (setting [8]) and in experiment [2] (setting [9]) were 99.5% (inactive), 95.9% and 98.4%, respectively. Also, the GFP response, % of DMSO in experiment [4] was 98.8% (inactive); in experiment [5] it was 102% (inactive); in experiment [5] (setting [6]) it was 99.2%; in experiment [5] (setting [7]), 98.1%.

`COc1ccc(CN2CCN(c3ncccn3)CC2)c(C)c1C`: the GFP response vs DMSO is 96.2% (inactive) in experiment [1], 98.1% in experiment [1] (setting [6]), 95.2% in experiment [1] (setting [7]) and 99.3% (inactive) in experiment [3]. Besides, the GFP response relative to DMSO in experiment [2] was 100% (inactive); in experiment [2] (setting [8]), 101%; in experiment [2] (setting [9]), 100%. The GFP response, % of DMSO was 100% (inactive) in experiment [4], 100% (inactive) in experiment [5], 101% in experiment [5] (setting [6]) and 102% in experiment [5] (setting [7]).

With `COc1cccc(C(=O)C(C#N)=C(SC)SC)c1`, the GFP response vs DMSO in experiment [1] was 108% (inactive); in experiment [1] (setting [6]), 102%; in experiment [1] (setting [7]) it was 106%; in experiment [3], 97.8% (inactive). The GFP response relative to DMSO in experiment [2] is 123% (inactive); in experiment [2] (setting [8]), 108%; in experiment [2] (setting [9]) it was 126%. Further, the GFP response, % of DMSO is 95.7% (inactive) in experiment [4], 80.8% (inactive) in experiment [5], 80.1% in experiment [5] (setting [6]) and 79.4% in experiment [5] (setting [7]).

Turning to `CCOC(=O)Cc1csc(NC(=O)CSc2nnc(-c3ccc(C)cc3)o2)n1`, the GFP response vs DMSO is 101% (inactive) in experiment [1], 98.8% in experiment [1] (setting [6]), 101% in experiment [1] (setting [7]) and 104% (inactive) in experiment [3]. Further, the GFP response relative to DMSO is 103% (inactive) in experiment [2], 101% in experiment [2] (setting [8]) and 101% in experiment [2] (setting [9]). Also, the GFP response, % of DMSO in experiment [4] was 104% (inactive); in experiment [5] it was 104% (inactive); in experiment [5] (setting [6]), 98.3%; in experiment [5] (setting [7]), 105%.

As to `COc1cc(NC(=O)c2ccccc2F)ccc1NC(=O)c1cc2ccccc2o1`, the GFP response vs DMSO in experiment [1] is 87.2% (inactive); in experiment [1] (setting [6]), 90.2%; in experiment [1] (setting [7]), 88.8%; in experiment [3] it was 107% (inactive). Moreover, the GFP response relative to DMSO in experiment [2] is 97% (inactive); in experiment [2] (setting [8]), 97.5%; in experiment [2] (setting [9]), 97.3%. The GFP response, % of DMSO in experiment [4] was 101% (inactive); in experiment [5] it was 100% (inactive); in experiment [5] (setting [6]), 97.4%; in experiment [5] (setting [7]), 98.1%.

As to `COc1ccc(OC)c(C(=O)/C=C/c2ccccc2C(F)(F)F)c1`, the GFP response vs DMSO in experiment [1] was 97.6% (inactive); in experiment [1] (setting [6]) it was 95.8%; in experiment [1] (setting [7]), 98.7%; in experiment [3] it was 105% (inactive). Besides, the GFP response relative to DMSO in experiment [2] is 102% (inactive); in experiment [2] (setting [8]), 103%; in experiment [2] (setting [9]) it was 103%. Besides, the GFP response, % of DMSO in experiment [4] was 98.9% (inactive); in experiment [5], 94.7% (inactive); in experiment [5] (setting [6]) it was 96.8%; in experiment [5] (setting [7]) it was 94.7%.

Consider `O=C(Nc1nc(-c2ccccn2)cs1)c1cc2ccccc2o1`, for which the GFP response vs DMSO is 97.4% (inactive) in experiment [1], 96.7% in experiment [1] (setting [6]), 83.7% in experiment [1] (setting [7]) and 129% (inactive) in experiment [3]. For the same compound, the GFP response relative to DMSO in experiment [2] was 285% (active); in experiment [2] (setting [8]), 163%; in experiment [2] (setting [9]), 215%. Besides, the GFP response, % of DMSO in experiment [4] was 120% (inactive); in experiment [5], 124% (inactive); in experiment [5] (setting [6]), 104%; in experiment [5] (setting [7]), 91%.

Turning to `O=C(CN1CCCC1)Nc1cc(C(F)(F)F)cc(C(F)(F)F)c1`, the GFP response vs DMSO is 101% (inactive) in experiment [1], 110% in experiment [1] (setting [6]), 100% in experiment [1] (setting [7]) and 68.3% (inactive) in experiment [3]. Besides, the GFP response relative to DMSO was 98.9% (inactive) in experiment [2], 102% in experiment [2] (setting [8]) and 98.4% in experiment [2] (setting [9]). For the same compound, the GFP response, % of DMSO in experiment [4] was 102% (inactive); in experiment [5] it was 98.6% (inactive); in experiment [5] (setting [6]), 99.3%; in experiment [5] (setting [7]) it was 97.1%.
